Results reported in ChEMBL document CHEMBL1140549, “Rational design of N-alkyl derivatives of 2-amino-2-deoxy-d-glucitol-6P as antifungal agents” (Bioorg Med Chem Lett, 2007).
pIC50, pKi: −log10 of the molar value. ≈ marks a conversion by molar mass, not a printed value. Calls of active or inactive are those of the source. The rule behind the calls is not given here.

Columns and labels:
Saccharomyces cerevisiae [1] = assay: Antimicrobial activity against Saccharomyces cerevisiae ADCDR1 by serial dilution microplate method; format: functional
In short: (§1)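 Saccharomyces cerevisiae AD lacks the seven genes for the main drug-exporting membrane proteins. ADCDR1 is AD transformed with a plasmid carrying the gene for Candida albicans Cdr1p drug exporter. MIC was read by serial dilution in microplates.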

Candida albicans [2] = assay: Antifungal activity against Candida albicans by serial dilution microplate method; format: functional
[3] = target: Glucose-6-phosphate isomerase (Saccharomyces cerevisiae S288c) (UniProt P12709); assay: Inhibition of yeast phosphoglucose isomerase upto 20 mM
[4] = Inhibition of Candida albicans glucosamine-6P synthase by Elson-Morgan method
In short: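 Enzyme was Candida albicans GlcN-6P synthase purified to near homogeneity. Reactions ran in 25 mM phosphate buffer, pH 6.9, with 1 mM EDTA and 1 mM DTT, D-Fru-6P (0.5–7.5 mM) and L-glutamine (0.625–10 mM), plus inhibitor. Product was measured by a modified Elson–Morgan method. IC50 and Ki are means of three experiments, with SD.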

Saccharomyces cerevisiae [5] = assay: Antimicrobial activity against Saccharomyces cerevisiae AD by serial dilution microplate method; format: functional; in short: as §1
Nakaseomyces glabratus = assay: Antifungal activity against Candida glabrata by serial dilution microplate method; format: functional
Candida albicans [6] = assay: Drug uptake in Candida albicans assessed as uptake rate per mg dry weight; format: ADME, organism-based; settings: in vivo
Candida tropicalis = assay: Antifungal activity against Candida tropicalis by serial dilution microplate method; format: functional

Glucose-6-phosphate isomerase (Saccharomyces cerevisiae S288c), sequence (P12709 whole entry): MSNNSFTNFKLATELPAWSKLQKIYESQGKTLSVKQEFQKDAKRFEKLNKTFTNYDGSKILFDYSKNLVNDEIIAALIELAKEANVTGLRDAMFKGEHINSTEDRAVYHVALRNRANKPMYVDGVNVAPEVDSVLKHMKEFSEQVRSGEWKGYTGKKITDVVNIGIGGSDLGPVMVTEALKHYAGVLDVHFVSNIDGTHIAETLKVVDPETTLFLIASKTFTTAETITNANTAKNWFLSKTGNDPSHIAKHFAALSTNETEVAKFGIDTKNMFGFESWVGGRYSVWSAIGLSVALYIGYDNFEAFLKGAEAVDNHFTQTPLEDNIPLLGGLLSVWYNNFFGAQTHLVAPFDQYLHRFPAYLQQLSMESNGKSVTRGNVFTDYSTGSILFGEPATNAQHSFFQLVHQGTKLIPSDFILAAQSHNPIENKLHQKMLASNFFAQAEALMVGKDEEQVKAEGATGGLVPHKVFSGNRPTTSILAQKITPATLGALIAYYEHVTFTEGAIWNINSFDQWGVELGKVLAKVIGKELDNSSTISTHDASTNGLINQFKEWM

Structure (SMILES) | MIC (Saccharomyces cerevisiae [1]) | MIC (Candida albicans [2]) | Activity [3] | pIC50 [4] | pKi [4] | MIC (Saccharomyces cerevisiae [5]) | MIC (Nakaseomyces glabratus) | Drug uptake (Candida albicans [6]) | MIC (Candida tropicalis)
CCN(CC)[C@@H](CO)[C@@H](O)[C@H](O)[C@H](O)COP(=O)(O)O | 310 µg/mL (≈ 977 µM) | 310 µg/mL (≈ 977 µM) | inactive | 4.40 | 5.10 | 310 µg/mL (≈ 977 µM) | 625 µg/mL (≈ 1970 µM) | 3.9 nmol/mg/min | 625 µg/mL (≈ 1970 µM)
CCCN(CCC)[C@@H](CO)[C@@H](O)[C@H](O)[C@H](O)COP(=O)(O)O | 160 µg/mL (≈ 463 µM) | 160 µg/mL (≈ 463 µM) | inactive | 4.28 | 5.00 | 80 µg/mL (≈ 232 µM) | 625 µg/mL (≈ 1810 µM) | 4.7 nmol/mg/min | 625 µg/mL (≈ 1810 µM)
OC(Cn1cncn1)(Cn1cncn1)c1ccc(F)cc1F [FLUCONAZOLE] | 32 µg/mL (≈ 104 µM) | 8 µg/mL (≈ 26.1 µM) | – | – | – | 4 µg/mL (≈ 13.1 µM) | 16 µg/mL (≈ 52.2 µM) | – | 16 µg/mL (≈ 52.2 µM)
CCCCN(CCCC)[C@@H](CO)[C@@H](O)[C@H](O)[C@H](O)COP(=O)(O)O | 1250 µg/mL (≈ 3350 µM) | 312 µg/mL (≈ 836 µM) | inactive | 4.09 | 4.92 | 1250 µg/mL (≈ 3350 µM) | 1250 µg/mL (≈ 3350 µM) | 5 nmol/mg/min | 2500 µg/mL (≈ 6700 µM)
CCCCCCN[C@@H](CO)[C@@H](O)[C@H](O)[C@H](O)COP(=O)(O)O | 310 µg/mL (≈ 898 µM) | 625 µg/mL (≈ 1810 µM) | inactive | 3.54 | 4.31 | 310 µg/mL (≈ 898 µM) | 625 µg/mL (≈ 1810 µM) | 4.8 nmol/mg/min | 310 µg/mL (≈ 898 µM)
CCCCN[C@@H](CO)[C@@H](O)[C@H](O)[C@H](O)COP(=O)(O)O | 1250 µg/mL (≈ 3940 µM) | 625 µg/mL (≈ 1970 µM) | inactive | 3.94 | 4.70 | 1250 µg/mL (≈ 3940 µM) | 1250 µg/mL (≈ 3940 µM) | 3.4 nmol/mg/min | 1250 µg/mL (≈ 3940 µM)
CCN[C@@H](CO)[C@@H](O)[C@H](O)[C@H](O)COP(=O)(O)O | 2500 µg/mL (≈ 8640 µM) | 1250 µg/mL (≈ 4320 µM) | inactive | 3.74 | 4.59 | 2500 µg/mL (≈ 8640 µM) | 2500 µg/mL (≈ 8640 µM) | 2.9 nmol/mg/min | 2500 µg/mL (≈ 8640 µM)
N[C@@H](CO)[C@@H](O)[C@H](O)[C@H](O)COP(=O)(O)O | 5000 µg/mL (≈ 19100 µM) | 5000 µg/mL (≈ 19100 µM) | inactive | 3.64 | 4.46 | 5000 µg/mL (≈ 19100 µM) | 10000 µg/mL (≈ 38300 µM) | 1.1 nmol/mg/min | 10000 µg/mL (≈ 38300 µM)
